Results on ten molecules are retold here after paper PMC2975463 (Biochemistry, 2009).

A short description of data set [1]: Oxidation. The format is in vitro ADME, rat. As to conditions: for enzymatic oxidation in rat liver cytosol: result in words. The procedure, abridged: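 Rat liver cytosol (5 mg/mL) with varied base-adduct concentrations and 0.4% DMSO, prewarmed 5 min at 37 °C, then started with substrate. Etheno-guanine bases: 0.1 M NaOH stocks, 0.8 M potassium phosphate pH 7.6, extracts in 0.1 M NaOH, HPLC-UV at 285 nm. Heptanone base: DMSO stock, room-temperature setup, UV at 300 nm. Km and vmax came from nonlinear one-site binding fits.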

Data set [2] deals with Bovine XO from buttermilk (Bos taurus, UniProt P80457). Nature of the data set: Oxidation of 1,N^2-ε-Gua with purified XO. Type of data set: biochemical. As to conditions: for oxidation by purified bovine XO: result in words.
Data set [3] in a line: Glycolytic cleavage of 2′-deoxynucleoside adducts in rat liver cytosol. The format is in vitro ADME. As to conditions: result in words. The gist of the method: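 Reactions (ice-prepared) contained 5 mg/mL rat liver cytosol, varied adduct concentrations, 0.4% DMSO and 0.1 M potassium phosphate pH 7.4. One etheno-deoxyadenosine adduct was also run in 0.1 M Tris-HCl pH 7.4 without inorganic phosphate. After 5 min at 37 °C, substrate was added to start. Ice-cold methanol stopped reactions; samples were centrifuged at 200000g for 30 min. Supernatants went to reversed-phase HPLC-UV for base formation.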

The conditions of data set [4]: oxidation in rat liver cytosol; cited from earlier work.
The target in data set [5] is T1, xanthine oxidoreductase (XOR) (Rattus norvegicus, UniProt P22985). The format is biochemical. As to conditions: co-incubation in rat liver cytosol, result in words. The gist of the method:
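Rat liver cytosol (5 mg/mL final) in 0.1 M potassium phosphate (pH 7.4) with 0.4% DMSO, co-incubated with inhibitors. Substrate stock was in DMSO, and mixes were prepared at room temperature. Reactions were equilibrated 5 min at 37 °C and started by adding substrate. Extracts were dissolved in methanol for C18 HPLC (formic acid water/methanol gradient) with UV at 300 nm.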

The target of data set [6] is T1, xanthine oxidoreductase (XOR). Nature of the data set: Effect of XOR and AO inhibitors on 1,N^2-ε-Gua oxidation in rat liver cytosol. The format is biochemical. As to conditions: result in words. The procedure, abridged:
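Rat liver cytosol (5 mg/mL final) in 0.8 M potassium phosphate (pH 7.6) with 0.4% DMSO. Substrate stock was in 0.1 M NaOH; 84 μM substrate was used with increasing inhibitor concentrations. Mixes were prepared on ice, equilibrated 5 min at 37 °C, and started by adding substrate. Extracts were taken up in 0.1 M NaOH for reversed-phase HPLC-UV (285 nm). IC50 was fitted by nonlinear regression (one-site competition).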

Data set [7] addresses T2, purine nucleoside phosphorylase (PNP) (Homo sapiens, UniProt P00491).
T2 sequence (P00491 1-289): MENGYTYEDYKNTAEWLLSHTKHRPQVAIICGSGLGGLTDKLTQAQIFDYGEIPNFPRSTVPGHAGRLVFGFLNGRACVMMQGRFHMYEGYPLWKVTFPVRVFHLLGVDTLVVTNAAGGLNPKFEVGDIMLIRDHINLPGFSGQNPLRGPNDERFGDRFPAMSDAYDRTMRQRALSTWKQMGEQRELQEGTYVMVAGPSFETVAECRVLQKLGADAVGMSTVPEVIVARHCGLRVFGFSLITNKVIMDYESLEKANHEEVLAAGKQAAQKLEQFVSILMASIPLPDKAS
Kind of data set: Incubations of 1,N^6-ε-dA and dIno with purified human PNP. Type of data set: biochemical. As to conditions: dIno versus 1,N^6-ε-dA.

Entries after “also recorded” stand apart in the source; their conditions may differ. Read-outs that look alike come from different tables or passages of the source.

T1 sequence (P22985 whole entry): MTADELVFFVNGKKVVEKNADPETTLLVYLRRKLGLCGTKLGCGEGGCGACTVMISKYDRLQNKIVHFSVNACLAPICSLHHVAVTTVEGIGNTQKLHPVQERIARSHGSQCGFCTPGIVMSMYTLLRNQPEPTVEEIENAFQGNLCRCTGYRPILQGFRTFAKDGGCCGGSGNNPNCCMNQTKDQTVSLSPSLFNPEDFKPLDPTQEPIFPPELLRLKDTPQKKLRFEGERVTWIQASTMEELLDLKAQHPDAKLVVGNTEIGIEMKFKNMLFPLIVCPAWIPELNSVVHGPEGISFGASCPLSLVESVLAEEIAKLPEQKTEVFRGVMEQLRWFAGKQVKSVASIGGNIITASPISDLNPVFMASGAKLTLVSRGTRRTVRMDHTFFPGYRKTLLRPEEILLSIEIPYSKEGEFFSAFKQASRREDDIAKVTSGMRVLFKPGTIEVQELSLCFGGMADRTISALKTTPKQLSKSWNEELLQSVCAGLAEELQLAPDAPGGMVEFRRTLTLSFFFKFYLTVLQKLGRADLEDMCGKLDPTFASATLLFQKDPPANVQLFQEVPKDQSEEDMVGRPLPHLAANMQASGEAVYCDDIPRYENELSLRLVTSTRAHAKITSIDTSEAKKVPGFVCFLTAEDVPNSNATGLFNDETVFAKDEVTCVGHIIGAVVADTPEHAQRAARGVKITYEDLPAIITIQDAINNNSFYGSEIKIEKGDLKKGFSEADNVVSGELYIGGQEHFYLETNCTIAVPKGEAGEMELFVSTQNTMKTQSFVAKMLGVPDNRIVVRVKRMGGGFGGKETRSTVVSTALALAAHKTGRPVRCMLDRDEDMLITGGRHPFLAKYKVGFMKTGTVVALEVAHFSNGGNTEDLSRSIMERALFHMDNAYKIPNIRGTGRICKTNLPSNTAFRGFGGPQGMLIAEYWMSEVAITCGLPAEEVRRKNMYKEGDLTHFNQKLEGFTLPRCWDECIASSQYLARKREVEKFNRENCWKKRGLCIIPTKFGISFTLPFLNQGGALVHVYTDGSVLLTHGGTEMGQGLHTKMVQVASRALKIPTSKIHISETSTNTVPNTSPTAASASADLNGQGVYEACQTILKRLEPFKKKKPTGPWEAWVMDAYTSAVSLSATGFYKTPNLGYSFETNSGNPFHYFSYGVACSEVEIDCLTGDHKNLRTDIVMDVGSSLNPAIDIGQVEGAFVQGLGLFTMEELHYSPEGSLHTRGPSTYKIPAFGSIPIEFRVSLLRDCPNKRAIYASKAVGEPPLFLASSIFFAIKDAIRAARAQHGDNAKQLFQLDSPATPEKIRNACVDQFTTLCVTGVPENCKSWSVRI
Chain of Bovine XO from buttermilk (P80457 whole entry): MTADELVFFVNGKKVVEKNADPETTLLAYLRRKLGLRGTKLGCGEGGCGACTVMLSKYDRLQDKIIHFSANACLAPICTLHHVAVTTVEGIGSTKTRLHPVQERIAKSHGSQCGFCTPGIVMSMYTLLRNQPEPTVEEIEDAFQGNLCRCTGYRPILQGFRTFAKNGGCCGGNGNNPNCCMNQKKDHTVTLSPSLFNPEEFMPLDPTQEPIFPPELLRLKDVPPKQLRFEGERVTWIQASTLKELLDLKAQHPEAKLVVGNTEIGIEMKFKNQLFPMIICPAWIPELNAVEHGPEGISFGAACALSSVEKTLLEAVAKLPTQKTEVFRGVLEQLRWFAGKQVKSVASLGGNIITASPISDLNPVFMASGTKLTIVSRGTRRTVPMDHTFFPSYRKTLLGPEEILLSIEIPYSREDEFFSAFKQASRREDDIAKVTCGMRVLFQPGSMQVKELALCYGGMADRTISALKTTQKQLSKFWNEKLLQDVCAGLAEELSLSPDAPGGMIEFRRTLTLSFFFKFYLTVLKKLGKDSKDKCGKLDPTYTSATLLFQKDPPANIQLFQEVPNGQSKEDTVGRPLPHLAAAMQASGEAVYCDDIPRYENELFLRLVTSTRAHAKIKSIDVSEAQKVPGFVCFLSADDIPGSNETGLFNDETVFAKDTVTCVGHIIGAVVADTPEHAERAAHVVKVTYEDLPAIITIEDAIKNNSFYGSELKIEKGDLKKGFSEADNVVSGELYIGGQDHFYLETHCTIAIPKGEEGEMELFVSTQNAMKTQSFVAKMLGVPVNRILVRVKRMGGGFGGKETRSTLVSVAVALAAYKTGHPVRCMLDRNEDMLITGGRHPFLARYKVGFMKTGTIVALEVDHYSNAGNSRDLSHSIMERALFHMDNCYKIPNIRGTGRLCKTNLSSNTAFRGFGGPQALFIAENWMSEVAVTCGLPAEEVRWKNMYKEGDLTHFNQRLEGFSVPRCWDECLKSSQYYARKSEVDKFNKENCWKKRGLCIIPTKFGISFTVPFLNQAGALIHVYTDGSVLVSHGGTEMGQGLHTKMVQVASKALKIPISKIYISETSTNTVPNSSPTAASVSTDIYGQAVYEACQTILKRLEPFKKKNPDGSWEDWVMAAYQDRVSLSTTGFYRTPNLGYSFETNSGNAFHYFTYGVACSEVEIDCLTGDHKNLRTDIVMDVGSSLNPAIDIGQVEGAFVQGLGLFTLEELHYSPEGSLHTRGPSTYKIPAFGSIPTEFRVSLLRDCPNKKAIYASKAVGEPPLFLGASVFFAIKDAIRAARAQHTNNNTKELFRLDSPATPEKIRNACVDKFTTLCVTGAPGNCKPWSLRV

Consider 1,N^6-ethenoadenine [1,N^6-ε-Ade], for which the “enzymatic oxidation in rat liver cytosol” value in data set [1] is “neither was found to be oxidized”.

Consider 3,N^4-ethenocytosine [3,N^4-ε-Cyt], for which, in data set [1], the “enzymatic oxidation in rat liver cytosol” value is listed as “neither was found to be oxidized”.

On to “7-(2-oxoheptyl)-1,N^2-ethenoguanine [heptanone-1,N^2-ε-Gua]”, for which the “enzymatic oxidation in rat liver cytosol” value in data set [1] is “substrates for enzymatic oxidation”.

Broadly, the Km is the substrate concentration at which the rate is half of its maximum. `O=c1c2[nH]cnc2nc2[nH]ccn12` [1,N^2-ε-Gua, 1,N^2-ethenoguanine]: the vmax in data set [2] (consumption of 1,N^2-ε-Gua by XOR purified from bovine milk, Figure 3 legend) is 10.1 μmol min^−1 (mg of XOR)^−1; in data set [2] (consumption of 1,N^2-ε-Gua by purified bovine XO), 10.1 μmol min^−1 (mg of XO)^−1; in data set [1] (oxidation in rat liver cytosol, unit of the text), 105 pmol/min/mg; in data set [1] (oxidation of substrate in rat liver cytosol, unit of Table 1), 105000 pmol/min/mg. In addition, in data set [2], the “oxidation by purified bovine XO” value is “readily consumed”. The Km in data set [1] (rat, rat liver cytosol, pH 7.6) was found to be 84 µM. Moreover, the “enzymatic oxidation in rat liver cytosol” value in data set [1] was “substrates for enzymatic oxidation”.

For `OC[C@H]1O[C@@H](n2cnc3c2ncn2ccnc32)[C@H](O)[C@@H]1O` [1,N^6-ε-adenosine], in data set [3], the “glycolytic cleavage in rat liver cytosol” value is “Identical observations”.

As for `O=c1ccn2c(=O)c3[nH]cnc3nc2[nH]1` [6-oxo-M1G], in data set [4], the Km was 210 µM and the vmax was 257 nmol/min/mg.

Regarding `O=c1nc2[nH]ccn2c2nc[nH]c12` [N^2,3-ε-Gua, N^2,3-ethenoguanine], the “oxidation by purified bovine XO” value in data set [2] is listed as “did not result in oxidative metabolism”. In addition, the “enzymatic oxidation in rat liver cytosol” value in data set [1] was “did not result in oxidative metabolism”.

Turning to `O=c1c2[nH]cnc2nc2n1CCCN2` [PGua, 1,N^2-propanoguanine], the “enzymatic oxidation in rat liver cytosol” value in data set [1] is recorded as “not oxidized”.

Regarding `Oc1ncnc2[nH]ncc12` [allopurinol], the “inhibition of heptanone-1,N^2-ε-Gua oxidation” value in data set [5] was “inhibited oxidation”. Further, the “inhibition of 1,N^2-ε-Gua metabolite production” value in data set [6] is recorded as “inhibited; also recorded: complete inhibition”.

For the molecule `OC[C@H]1O[C@@H](n2cnc3c(O)ncnc32)C[C@@H]1O` [dIno, 2′-deoxyinosine], the “efficiency of turnover relative to 1,N^6-ε-dA” value in data set [7] is given as “approximately 57 fold”.
